In PubChem BioAssay AID493046 (Johns Hopkins Ion Channel Center, 2011):
Calls of active or inactive are those of the source.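 How the source made its calls: active means KCNQ5 potassium channel activity raised or lowered at any tested dose, with a dose response curve obtained; inactive means no effect at any dose, or no curve obtained.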

target: Potassium voltage-gated channel subfamily KQT member 5 (Homo sapiens) (UniProt Q9NR82); test: KCNQ5 channel potentiation by KCNQ2 openers, dose response, selectivity assay for KCNQ2 activator project, cell-based, thallium flux (AID 493046); conditions: CHO-K1 transfected KCNQ5, FluxOR thallium flux fluorescence; series mostly up to 30 µM
Sequence (Q9NR82 whole entry, looked up): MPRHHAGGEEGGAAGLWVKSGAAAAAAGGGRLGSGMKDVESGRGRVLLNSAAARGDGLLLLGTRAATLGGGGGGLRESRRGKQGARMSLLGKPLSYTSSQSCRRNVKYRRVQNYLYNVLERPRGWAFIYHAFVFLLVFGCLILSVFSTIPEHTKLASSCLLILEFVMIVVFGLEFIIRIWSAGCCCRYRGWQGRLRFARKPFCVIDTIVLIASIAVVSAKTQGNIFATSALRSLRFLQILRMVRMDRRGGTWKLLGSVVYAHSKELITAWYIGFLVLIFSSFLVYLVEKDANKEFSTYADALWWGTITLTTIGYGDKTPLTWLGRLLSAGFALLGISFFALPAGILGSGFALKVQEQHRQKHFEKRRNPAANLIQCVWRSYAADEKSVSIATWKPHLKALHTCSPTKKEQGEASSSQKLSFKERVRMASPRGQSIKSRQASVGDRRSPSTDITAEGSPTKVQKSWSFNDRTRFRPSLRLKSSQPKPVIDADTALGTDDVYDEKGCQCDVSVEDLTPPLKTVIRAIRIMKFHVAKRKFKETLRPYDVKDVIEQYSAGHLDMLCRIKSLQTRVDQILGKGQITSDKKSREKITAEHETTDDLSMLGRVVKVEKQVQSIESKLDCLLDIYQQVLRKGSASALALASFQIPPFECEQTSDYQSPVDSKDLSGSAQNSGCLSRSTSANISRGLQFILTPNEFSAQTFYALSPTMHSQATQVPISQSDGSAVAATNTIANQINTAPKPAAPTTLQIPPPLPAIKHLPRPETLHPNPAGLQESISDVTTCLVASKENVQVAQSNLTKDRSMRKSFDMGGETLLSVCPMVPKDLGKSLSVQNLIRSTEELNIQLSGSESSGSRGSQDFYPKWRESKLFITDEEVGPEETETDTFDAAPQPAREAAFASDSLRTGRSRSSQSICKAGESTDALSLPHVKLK
Summary of the method: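 assay system = CHO-K1 cells transiently transfected with human KCNQ5 channel | timing = transfection 24 h before, dye 90 min, compound 20 min, room temperature | detection = kinetic fluorescence of thallium flux with FluxOR dye | benchmarks = vehicle controls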

| Compound | outcome |
| --- | --- |
| Cc1ccc(C)c(NC(=O)C2CC3CCC2C3)c1 (stereo not given) | inactive |
| Cc1cc(C)c(NC(=O)C2CC3CCC2C3)c(C)c1 (stereo not given) | inactive |
| CCCCC(=O)Nc1c(C)cc(C)cc1Cl | inactive |
| Cc1cc(C)c(NC(=O)CC(C)(C)C)c(Cl)c1 | inactive |
| Cc1cccc(C)c1NC(=O)C1CC2CCC1C2 (stereo not given) | inactive |
